High-throughput results (PubChem)
Rows were chosen to be rich in hits. Some 3.9% of all compounds tested hit in one or more screens of this group.
TIM10 inh: growth inhibitors of isogenic TIM10 control yeast, primary screen, counter-screen for tim10-1 yeast inhibitor project, luminescence, uHTS. inhibition, % at 10 µM. actives 1.4% (n = 330,000). S. cerevisiae TIM10 strain growth, BacTiter-Glo luminescence, 24 h;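 active = inhibition of 40% or more at the single tested concentration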;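 note: wild-type TIM10 isogenic control strain grown at permissive 25 °C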
tim23-1 inh: growth inhibitors of tim23-1 mutant yeast, primary screen, luminescence, uHTS. actives 1.3% (n = 330,000). AID 463212, 2010. S. cerevisiae tim23-1 growth, BacTiter-Glo luminescence, 24 h. inhibition, % at 20 µM;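 active = growth inhibition of the mutant yeast at or above 50%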;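 note: temperature-sensitive mutant grown at 25 °C; plate controls were DMSO-treated mutant yeast for no effect and medium wells lacking yeast for full effect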
UPR CHOP act: activators of apoptotic CHOP UPR arm, primary screen, cell-based, CHO-CHOP luciferase reporter, luminescence, uHTS; actives 0.34% (n = 330,000); activation, % at 10 µM; UPR activation; percent of tunicamycin response over DMSO baseline; AID 449763, 2010;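 active = at 10 µM dose, activation of 40% or more, normalized to positive control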;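 note: 100% = tunicamycin at 10 µg/mL and 0% = DMSO alone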
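assay system = CHO CHOP reporter cells | amount = 500 CHO-CHOP cells per well | buffer or medium = F12 with 10% FBS | incubation = 16-18 h cell attachment, then 6 h compound exposure, 37 °C | detection = luminescence read with Steady-Glo | read-out = percent activation relative to tunicamycin control | controls = tunicamycin high control, DMSO low control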
tim10-1 inh: growth inhibitors of tim10-1 mutant yeast, primary screen, luminescence, uHTS; S. cerevisiae tim10-1 ts strain growth, BacTiter-Glo, 24 h; inhibition, % at 20 µM; actives 2.2% (n = 330,000);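 active = inhibition of at least 40%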;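 note: mutant grown at 25 °C; 0% = DMSO wells with yeast and 100% = wells holding no yeast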
UPR XBP1 act: activators of adaptive XBP1 UPR arm, primary screen, cell-based, CHO-XBP1 luciferase reporter, luminescence, uHTS; IRE1-XBP1 UPR activation; percent of tunicamycin response, DMSO as zero; activation, % at 20 µM; actives 0.33% (n = 330,000); AID 463104, 2010;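 active = versus positive control, 20 µM dose yields 30% or more activation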;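 note: 100% = tunicamycin at 10 µg/mL and 0% = DMSO only wells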
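Material: CHO-XBP1 cells stably carrying IRE1-XBP1-driven luciferase reporter | Medium: F12 with 10% serum | Compound dosing: 20 µM single concentration, DMSO 1% | Incubation: Overnight seeding at 37 °C, 6 h compound treatment at 37 °C | Detection: Steady-Glo luminescence read | Read-out basis: % activation of reporter signal versus tunicamycin and DMSO controls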
tim10-1 conf: growth inhibitors of tim10-1 mutant yeast, confirmation, single concentration, luminescence, S. cerevisiae; inhibition, % at 20 µM; shares compounds with tim10-1 inh; actives 56% (n = 7,400); S. cerevisiae tim10-1 ts strain growth, BacTiter-Glo, 24 h;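 active = inhibition of yeast growth at or above a set limit in either of two repeat tests at 20 µM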;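 note: tim10-1 mutant grown at permissive 25 °C to find synthetic lethal compounds; 0% = DMSO yeast wells and 100% = medium wells without yeast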
* marks the source's active call; other numbers are inactive results; · = not tested or not shown.

SMILES	TIM10 inh	tim23-1 inh	UPR CHOP act	tim10-1 inh	UPR XBP1 act	tim10-1 conf
O=C(COc1ccc([N+](=O)[O-])cc1)NCC(c1cccs1)N1CCOCC1 (configuration not stated)	12	14	2	14	-3	·
Cc1ccc(C(=O)OCC(=O)N2CCCCCC2)c(O)c1	17	24	0	9	-2	·
O=C(COC(=O)c1cc(Cl)ccc1O)NCC1CCCO1 (configuration not stated)	2	13	0	8	4	·
CC(C)CCN(C(=O)CCSc1ccc(F)cc1)c1c(N)n(Cc2ccccc2)c(=O)[nH]c1=O	-7	-11	0	-21	1	·
Cc1ccc(C(=O)N2CCN(c3ccc(C(F)(F)F)cn3)CC2)c(C)c1	20	49	1	44*	-3	30
Cc1ccc(/C=N/c2sc(Cc3ccccc3)c(C)c2C(N)=O)o1	33	49	4	48*	1	46*
CN(CC(=O)Nc1ccc(F)cc1)C(=O)Cn1nnc(-c2ccccc2)n1	-3	-5	-1	-3	-4	·
COc1ccc2oc3cc(C)[n+]([O-])c(-c4ccc(Br)cc4)c3c2c1	8	33	1	42*	-1	24
Brc1ccc(-c2nnc(-c3cccnc3)c3conc23)cc1	18	44	3	51*	4	15
COc1c(OC(C)=O)ccc(/C=C/c2ccc3cccc(OC)c3n2)c1[N+](=O)[O-]	13	43	7	41*	6	28
O=C(Nc1cccc2ccccc12)N1CCN(c2ccccc2)CC1	-11	3	0	-15	-3	·
COc1cc(C(=O)N/N=C/c2ccc(OC(=O)c3cccc(C)c3)cc2)ccc1O	5	11	3	0	4	·
CSCCC(NS(=O)(=O)c1ccc2c(c1)OCCO2)C(=O)N(C)Cc1ccccc1F (configuration not stated)	9	19	0	12	-2	·
Cc1ccnc(Sc2ccc([N+](=O)[O-])cc2[N+](=O)[O-])n1	26	40	11	59*	-2	53*
Clc1nc2c(ccc3ccccc32)[nH]1	14	5	6	10	0	·
CCOC(=O)C1(Cc2ccccc2)CCCN(S(=O)(=O)N(C)C)C1 (configuration not stated)	3	31	2	18	-1	·
C[C@H](CO)N1C[C@H](C)[C@@H](CN(C)S(=O)(=O)c2cccs2)Oc2c(NC(=O)NC3CCCCC3)cccc2C1=O	2	4	1	-10	-2	·
COC(=O)C1=CN(C(C)c2ccccc2)C=C(C(=O)OC)C1c1cc(OC)c(OC)c(OC)c1 (configuration not stated)	17	44	1	43*	-1	21
COc1cccc(C(=O)CSc2nnnn2C2CCCCC2)c1	11	46	3	44*	4	37*
COc1c(C)cc(Br)cc1C(=O)Nc1cccc(NC(=O)c2ccco2)c1	36	42	-2	42*	1	36*
CC1CCN(C(=O)c2ccc3c(Cl)c4c(nc3c2)CCCC4)CC1	8	40	2	47*	0	40*
CCn1c(-c2cc(Br)cc(OC)c2O)nc2cc(S(=O)(=O)N(C)C)ccc21	19	17	2	43*	2	16
COc1ccccc1CNC(=O)COC(=O)C1CCN(S(=O)(=O)c2ccccc2)CC1	0	5	1	-11	0	·
Cc1ccc(Sc2ccc([N+](=O)[O-])cc2[N+](=O)[O-])nc1	26	36	-2	40*	-5	37*
Cc1ccccc1NC(=S)NCCSc1ccc(Cl)cc1	25	30	0	47*	-2	26
COCCOCCn1c(/C=C/c2ccccc2)nc2ccccc21	2	23	3	10	-4	·
CC(C)OC(=O)/C(C#N)=C\c1cccnc1	1	1	-2	4	-2	·
O=C(CCl)Nc1cccc(S(=O)(=O)N2CCCCCC2)c1	20	48	15	41*	-1	34*
